Here are results for four molecules from article PMC12304097 (Scientific Reports, 2025).

The target of data set [1] is T1, NEP2 (recombinant soluble extracellular domain) (Homo sapiens, UniProt Q495T6).
T1 sequence (Q495T6 74-779): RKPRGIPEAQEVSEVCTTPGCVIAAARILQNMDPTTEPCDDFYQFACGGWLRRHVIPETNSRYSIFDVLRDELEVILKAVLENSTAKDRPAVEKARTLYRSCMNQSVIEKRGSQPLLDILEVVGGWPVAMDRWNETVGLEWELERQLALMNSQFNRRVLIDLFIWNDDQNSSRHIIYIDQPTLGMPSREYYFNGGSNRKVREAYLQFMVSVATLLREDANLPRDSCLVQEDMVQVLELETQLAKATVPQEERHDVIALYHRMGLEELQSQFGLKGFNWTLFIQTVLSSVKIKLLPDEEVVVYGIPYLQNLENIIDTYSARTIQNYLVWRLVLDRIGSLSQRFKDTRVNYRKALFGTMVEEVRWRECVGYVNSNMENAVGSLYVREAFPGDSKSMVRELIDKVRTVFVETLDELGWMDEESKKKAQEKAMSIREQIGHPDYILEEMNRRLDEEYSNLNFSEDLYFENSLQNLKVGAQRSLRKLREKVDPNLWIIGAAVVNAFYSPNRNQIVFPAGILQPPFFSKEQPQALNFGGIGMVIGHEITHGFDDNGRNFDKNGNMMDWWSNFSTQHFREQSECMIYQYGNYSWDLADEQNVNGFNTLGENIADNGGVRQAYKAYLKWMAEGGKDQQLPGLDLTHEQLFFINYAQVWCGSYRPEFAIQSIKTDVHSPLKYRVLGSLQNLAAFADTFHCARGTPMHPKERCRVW
In words: Inhibition of NEP2-mediated NP cleavage. The data set is classed as biochemical. To be noted: inhibitor 50 µM, NEP2 113 nM.

For data set [2], the target named is T2, NEP (recombinant soluble extracellular domain) (Homo sapiens, UniProt P08473). As to the kind of experiment: Inhibition of NEP-mediated NP cleavage. The data set is classed as biochemical. To be noted: inhibitor 50 µM, NEP 9.4 nM.
T2 sequence (P08473 56-750): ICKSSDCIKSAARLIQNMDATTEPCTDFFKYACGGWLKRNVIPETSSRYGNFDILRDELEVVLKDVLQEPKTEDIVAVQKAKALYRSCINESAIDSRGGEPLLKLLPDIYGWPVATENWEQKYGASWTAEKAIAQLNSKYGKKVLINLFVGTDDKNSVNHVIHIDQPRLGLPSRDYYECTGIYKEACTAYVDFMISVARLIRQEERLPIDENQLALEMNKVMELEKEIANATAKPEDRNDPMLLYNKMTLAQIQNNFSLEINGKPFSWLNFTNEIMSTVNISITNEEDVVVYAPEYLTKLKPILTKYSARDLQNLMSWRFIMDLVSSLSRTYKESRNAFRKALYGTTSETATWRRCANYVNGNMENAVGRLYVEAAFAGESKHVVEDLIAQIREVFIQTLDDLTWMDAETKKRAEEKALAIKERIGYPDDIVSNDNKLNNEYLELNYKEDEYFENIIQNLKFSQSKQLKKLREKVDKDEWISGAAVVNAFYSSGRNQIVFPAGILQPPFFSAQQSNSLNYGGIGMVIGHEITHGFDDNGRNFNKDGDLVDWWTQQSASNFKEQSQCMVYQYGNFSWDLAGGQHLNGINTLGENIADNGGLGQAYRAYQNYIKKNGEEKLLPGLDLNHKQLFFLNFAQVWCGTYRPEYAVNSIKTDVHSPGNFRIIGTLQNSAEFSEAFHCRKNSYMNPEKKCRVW
Data set [3] relates to NEP. The conditions noted are these: cited from earlier work.
The subject of data set [4] is NEP2. To be noted: cited from earlier work.
Data set [5] deals with cGMP. The conditions noted are these: canine model of renin-angiotensin-aldosterone system; cited from earlier work.
In data set [6] the target is T2, NEP (recombinant soluble extracellular domain). In words: In vitro NP cleavage by NEP, read by intact-ring s-IA. The data set is classed as in vitro ADME. The method in brief: (§1)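 Ni-NTA-purified His-tagged soluble human ectodomains were used: NEP (aa 56–750, Expi293F) at 9.4 nM and NEP2 (aa 74–779, ExpiCHO-S) at 113 nM. Doses were activity-matched on a fluorogenic substrate. […] Reactions were stopped with EDTA buffer and read by Eu-chelate intact-ring ANP or BNP sandwich immunoassay, relative to enzyme-free sample.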

Data set [7] deals with T1, NEP2 (recombinant soluble extracellular domain). As to the kind of experiment: In vitro NP cleavage by NEP2, read by intact-ring s-IA. To be noted: sentence says the same is true for NEP2. The data set is classed as in vitro ADME. The method in brief:
as §1

Setting [8] is: peptide 1.45 µM, intact-ring s-IA, P < 0.005.

Take `CC(C)C[C@H](NP(=O)(O)O[C@@H]1O[C@@H](C)[C@H](O)[C@@H](O)[C@H]1O)C(=O)N[C@@H](Cc1c[nH]c2ccccc12)C(=O)O` [phosphoramidon]: in data set [1] (BNP 1.45 µM, neo5 s-IA), the “Effect of inhibitor on neo5-epitope formation during BNP proteolysis by NEP2” value was “inhibited”. Besides, the “Effect of inhibitor on ANP and BNP proteolysis by NEP2” value in data set [1] (setting [8]) is “inhibited”. For the same molecule, the “Effect of inhibitor on neo5-epitope formation during BNP proteolysis by NEP” value in data set [2] (BNP 1.45 µM, neo5 s-IA) is listed as “inhibited”. The “Effect of inhibitor on ANP and BNP proteolysis by NEP” value in data set [2] (setting [8]) is on record as “inhibited”. Also, the “Inhibition of NEP” value in data set [3] is “sensitive”. The “Inhibition of NEP2” value in data set [4] was “sensitive”.

With `C[C@H](C[C@@H](Cc1ccc(-c2ccccc2)cc1)NC(=O)CCC(=O)O)C(=O)O` [sacubitrilat], the “Circulating cGMP levels” value in data set [5] was “increased”.

For the molecule `O=C(O)CNC(=O)C(CS)Cc1ccccc1` (centres unmarked) [thiorphan], in data set [4], the “Affinity towards NEP2, fold lower than towards NEP” value was 30 times and the “Inhibition of NEP2” value is reported as “less potently”.

On to “ANP: Synthetic ANP, 28 aa, aar 124–151 of UniProt P01160, Bachem”, for which, in data set [6], the “Susceptibility to proteolysis by NEP relative to BNP” value was “more susceptible to proteolysis”. In data set [7], the “Susceptibility to proteolysis by NEP2 relative to BNP” value is recorded as “more susceptible to proteolysis”.
